Results on nine compounds are retold here after ChEMBL document CHEMBL1165995, “Anti-ischemia steroidal saponins from the seeds of Allium fistulosum” (2010).

What all share (type): functional
What all share (details): Homo sapiens, read-out: Activity

For assay [1], the system named is HUVEC. The experiment in a line: Antiischemic activity against hypoxia/reoxygenation-induced cell injury in HUVEC assessed as cell viability at 100 uM by MTT assay. In short, it runs like this: (§1)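 HUVEC given hypoxia/reoxygenation (H/R) injury and treated with saponin at one of six dose groups (0.5, 1, 5, 10, 50, 100 µM). Viability was read by MTT assay, with untreated control cells and H/R-only cells as references. Values are mean ± SEM of three independent experiments, and significance was tested against the H/R group.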

For assay [2], the system named is HUVEC. As to the kind of experiment: Antiischemic activity against hypoxia/reoxygenation-induced cell injury in HUVEC assessed as cell viability at 1 uM by MTT assay. A digest of the protocol:
as §1

Assay [3] deals with HUVEC. As to the kind of experiment: Antiischemic activity against hypoxia/reoxygenation-induced cell injury in HUVEC assessed as cell viability at 5 uM by MTT assay. In short, it runs like this:
as §1

Assay [4] has as its system HUVEC. The experiment in a line: Antiischemic activity against hypoxia/reoxygenation-induced cell injury in HUVEC assessed as cell viability at 10 uM by MTT assay. A digest of the protocol:
as §1

The test system of assay [5] is HUVEC. As to the kind of experiment: Antiischemic activity against hypoxia/reoxygenation-induced cell injury in HUVEC assessed as cell viability at 50 uM by MTT assay. In short, it runs like this: as §1
The subject of assay [6] is HUVEC. As to the kind of experiment: Antiischemic activity against hypoxia/reoxygenation-induced cell injury in HUVEC assessed as cell viability at 0.5 uM by MTT assay. A digest of the protocol: as §1

With `C[C@@H](CC[C@@]1(O)O[C@H]2C[C@H]3[C@@H]4CC=C5C[C@@H](O[C@@H]6O[C@H](CO)[C@@H](O)[C@H](O)[C@H]6O[C@@H]6O[C@@H](C)[C@H](O[C@@H]7O[C@@H](C)[C@H](O)[C@@H](O)[C@H]7O)[C@@H](O)[C@H]6O)C(=O)C[C@]5(C)[C@H]4CC[C@]3(C)[C@H]2[C@@H]1C)CO[C@@H]1O[C@H](CO)[C@@H](O)[C@H](O)[C@H]1O` [FISTULOSAPONIN C], in assay [1], the viability at 100 µM was 69.5%. In addition, the viability at 1 µM in assay [2] came to 74.8%. Further, the viability at 5 µM in assay [3] came to 79.7%. The viability at 10 µM in assay [4] came to 81.2%. The viability at 50 µM in assay [5] stood at 84.6%. The viability at 0.5 µM in assay [6] is 71.7%.
As for `C[C@@H](CC[C@@]1(O)O[C@H]2C[C@H]3[C@@H]4CC=C5C[C@@H](O[C@@H]6O[C@H](CO)[C@@H](O[C@@H]7O[C@@H](C)[C@H](O)[C@@H](O)[C@H]7O)[C@H](O)[C@H]6O[C@@H]6O[C@@H](C)[C@H](O)[C@@H](O)[C@H]6O)CC[C@]5(C)[C@H]4CC[C@]3(C)[C@H]2[C@@H]1C)CO[C@@H]1O[C@H](CO)[C@@H](O)[C@H](O)[C@H]1O`, the viability at 100 µM in assay [1] is 68.6%. Moreover, the viability at 1 µM in assay [2] was 63.5%. The viability at 5 µM in assay [3] came to 69.4%. Besides, the viability at 10 µM in assay [4] was determined as 72.1%. The viability at 50 µM in assay [5] amounted to 74.3%. In addition, in assay [6], the viability at 0.5 µM came out at 60.7%.
Turning to `CC1=C(CC[C@H](C)CO[C@@H]2O[C@H](CO)[C@@H](O)[C@H](O)[C@H]2O)O[C@H]2C[C@H]3[C@@H]4CC=C5C[C@@H](O[C@@H]6O[C@H](CO)[C@@H](O[C@@H]7O[C@@H](C)[C@H](O)[C@@H](O)[C@H]7O)[C@H](O)[C@H]6O[C@@H]6O[C@@H](C)[C@H](O)[C@@H](O)[C@H]6O)C(=O)C[C@]5(C)[C@H]4CC[C@]3(C)[C@@H]12` [FISTULOSAPONIN A], in assay [1], the viability at 100 µM came out at 78.2%. In assay [2], the viability at 1 µM was 76.3%. Also, the viability at 5 µM in assay [3] amounted to 80.1%. The viability at 10 µM in assay [4] was found to be 82.7%. Moreover, the viability at 50 µM in assay [5] worked out at 86.3%. Besides, in assay [6], the viability at 0.5 µM stood at 59.5%.
With `C[C@@H](CC[C@@]1(O)O[C@H]2C[C@H]3[C@@H]4CC=C5C[C@@H](O[C@@H]6O[C@H](CO)[C@@H](O[C@@H]7O[C@@H](C)[C@H](O)[C@@H](O)[C@H]7O)[C@H](O)[C@H]6O[C@@H]6O[C@@H](C)[C@H](O)[C@@H](O)[C@H]6O)C(=O)C[C@]5(C)[C@H]4CC[C@]3(C)[C@H]2[C@@H]1C)CO[C@@H]1O[C@H](CO)[C@@H](O)[C@H](O)[C@H]1O` [FISTULOSAPONIN B], in assay [1], the viability at 100 µM was 74.8%. Moreover, the viability at 1 µM in assay [2] amounted to 71.8%. The viability at 5 µM in assay [3] stood at 77.2%. In addition, the viability at 10 µM in assay [4] was 79.4%. In addition, in assay [5], the viability at 50 µM stood at 82.1%. Further, in assay [6], the viability at 0.5 µM was found to be 65.7%.
With `CC1=C(CC[C@H](C)CO[C@@H]2O[C@H](CO)[C@@H](O)[C@H](O)[C@H]2O)O[C@H]2C[C@H]3[C@@H]4CC=C5C[C@@H](O[C@@H]6O[C@H](CO)[C@@H](O)[C@H](O)[C@H]6O[C@@H]6O[C@H](CO)[C@@H](O)[C@H](O)[C@H]6O[C@@H]6O[C@H](CO)[C@@H](O)[C@H](O)[C@H]6O)[C@H](O)C[C@]5(C)[C@H]4CC[C@]3(C)[C@@H]12` [FISTULOSAPONIN E], the viability at 100 µM in assay [1] amounted to 68%. For the same compound, in assay [2], the viability at 1 µM turned out to be 64.3%. Also, the viability at 5 µM in assay [3] is 70.2%. In assay [4], the viability at 10 µM is 77.9%. For the same compound, the viability at 50 µM in assay [5] worked out at 75.4%. Besides, the viability at 0.5 µM in assay [6] was 60.9%.
Take `C[C@@H](CC[C@@]1(O)O[C@H]2C[C@H]3[C@@H]4CC=C5C[C@@H](O[C@@H]6O[C@H](CO)[C@@H](O[C@@H]7O[C@@H](C)[C@H](O[C@@H]8O[C@@H](C)[C@H](O)[C@@H](O)[C@H]8O)[C@@H](O)[C@H]7O)[C@H](O)[C@H]6O[C@@H]6O[C@@H](C)[C@H](O)[C@@H](O)[C@H]6O)CC[C@]5(C)[C@H]4CC[C@]3(C)[C@H]2[C@@H]1C)CO[C@@H]1O[C@H](CO)[C@@H](O)[C@H](O)[C@H]1O`: in assay [1], the viability at 100 µM was found to be 62.8%. Further, the viability at 1 µM in assay [2] is 65.2%. Also, the viability at 5 µM in assay [3] is 69.5%. Moreover, in assay [4], the viability at 10 µM turned out to be 73.3%. The viability at 50 µM in assay [5] came to 73.6%. The viability at 0.5 µM in assay [6] is 64%.
For the compound `C[C@@H](CC[C@@]1(O)O[C@H]2C[C@H]3[C@@H]4CC=C5C[C@@H](O[C@@H]6O[C@H](CO)[C@@H](O)[C@H](O)[C@H]6O[C@@H]6O[C@H](CO)[C@@H](O)[C@H](O)[C@H]6O[C@@H]6O[C@H](CO)[C@@H](O)[C@H](O)[C@H]6O)C(=O)C[C@]5(C)[C@H]4CC[C@]3(C)[C@H]2[C@@H]1C)CO[C@@H]1O[C@H](CO)[C@@H](O)[C@H](O)[C@H]1O` [FISTULOSAPONIN D], the viability at 100 µM in assay [1] came to 75.6%. In assay [2], the viability at 1 µM came out at 72.6%. Also, the viability at 5 µM in assay [3] turned out to be 78.2%. Moreover, the viability at 10 µM in assay [4] was determined as 79.8%. The viability at 50 µM in assay [5] came to 82.4%. The viability at 0.5 µM in assay [6] amounted to 68.9%.
With `C[C@@H](CC[C@@]1(O)O[C@H]2C[C@H]3[C@@H]4CC=C5C[C@@H](O[C@@H]6O[C@H](CO)[C@@H](O)[C@H](O[C@@H]7O[C@H](CO)[C@@H](O)[C@H](O)[C@H]7O)[C@H]6O[C@@H]6O[C@@H](C)[C@H](O)[C@@H](O)[C@H]6O)CC[C@]5(C)[C@H]4CC[C@]3(C)[C@H]2[C@@H]1C)CO[C@@H]1O[C@H](CO)[C@@H](O)[C@H](O)[C@H]1O` [PROTOGRACILLIN], the viability at 100 µM in assay [1] worked out at 68%. In addition, the viability at 1 µM in assay [2] was found to be 69.5%. For the same compound, the viability at 5 µM in assay [3] was 75.2%. In assay [4], the viability at 10 µM amounted to 77.9%. Moreover, the viability at 50 µM in assay [5] is 78.2%. For the same compound, the viability at 0.5 µM in assay [6] stood at 60.9%.
With `C[C@@H](CC[C@@]1(O)O[C@H]2C[C@H]3[C@@H]4CC=C5C[C@@H](O[C@@H]6O[C@H](CO)[C@@H](O)[C@H](O)[C@H]6O[C@@H]6O[C@H](CO)[C@@H](O)[C@H](O)[C@H]6O[C@@H]6O[C@H](CO)[C@@H](O)[C@H](O)[C@H]6O)[C@H](O)C[C@]5(C)[C@H]4CC[C@]3(C)[C@H]2[C@@H]1C)CO[C@@H]1O[C@H](CO)[C@@H](O)[C@H](O)[C@H]1O` [FISTULOSAPONIN F], the viability at 100 µM in assay [1] turned out to be 71.2%. Further, the viability at 1 µM in assay [2] turned out to be 68.3%. Moreover, the viability at 5 µM in assay [3] amounted to 74.1%. The viability at 10 µM in assay [4] was found to be 75.5%. Further, the viability at 50 µM in assay [5] turned out to be 77.4%. For the same compound, the viability at 0.5 µM in assay [6] turned out to be 62.3%.
